# Source: ChEMBL document CHEMBL1128440 (J Med Chem, 1995)
# Experiments:
# [1] = biological target: T1, Progesterone receptor (Homo sapiens) (UniProt P06401); experiment: Relative binding affinity against progesterone receptor at 0 degree Celsius determined in a competitive radiometric binding assay (R5020=100%).
# T1 sequence (whole entry): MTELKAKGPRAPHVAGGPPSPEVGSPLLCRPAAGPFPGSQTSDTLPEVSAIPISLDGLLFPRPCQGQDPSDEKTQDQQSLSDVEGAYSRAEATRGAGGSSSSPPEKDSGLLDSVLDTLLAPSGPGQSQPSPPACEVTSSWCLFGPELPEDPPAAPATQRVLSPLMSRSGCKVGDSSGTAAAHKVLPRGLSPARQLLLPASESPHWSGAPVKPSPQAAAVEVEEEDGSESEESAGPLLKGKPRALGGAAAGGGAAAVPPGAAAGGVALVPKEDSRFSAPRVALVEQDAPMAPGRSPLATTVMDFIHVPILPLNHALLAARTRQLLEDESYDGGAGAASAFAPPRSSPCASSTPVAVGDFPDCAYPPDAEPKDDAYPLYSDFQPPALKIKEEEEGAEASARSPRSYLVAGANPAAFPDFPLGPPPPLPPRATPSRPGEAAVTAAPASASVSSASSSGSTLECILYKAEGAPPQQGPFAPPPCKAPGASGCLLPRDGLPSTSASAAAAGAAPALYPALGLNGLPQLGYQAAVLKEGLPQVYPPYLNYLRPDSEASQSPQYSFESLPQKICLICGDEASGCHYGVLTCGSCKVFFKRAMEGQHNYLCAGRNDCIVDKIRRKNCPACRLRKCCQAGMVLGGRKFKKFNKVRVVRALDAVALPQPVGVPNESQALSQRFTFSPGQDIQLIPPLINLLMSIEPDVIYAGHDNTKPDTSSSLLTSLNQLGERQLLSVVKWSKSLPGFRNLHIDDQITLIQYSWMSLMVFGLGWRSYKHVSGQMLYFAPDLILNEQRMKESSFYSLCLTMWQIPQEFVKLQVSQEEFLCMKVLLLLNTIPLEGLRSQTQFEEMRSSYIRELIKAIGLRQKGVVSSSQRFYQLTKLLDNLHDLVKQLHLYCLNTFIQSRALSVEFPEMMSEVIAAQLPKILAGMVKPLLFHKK
# Method in brief: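 Competitive radiometric binding at 0 °C against tritium-labeled R5020 as the standard (RBA = 100). Values are the average of two experiments.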
# [2] = biological target: T1, Progesterone receptor (Homo sapiens); experiment: Binding selectivity index as the ratio of RBA value to that of NSB value.
# Method in brief: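 BSI calculated as the ratio of RBA to NSB.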
# [3] = biological target: T1, Progesterone receptor (Homo sapiens); experiment: Nonspecific binding affinity against progesterone receptor was estimated relative to compound R5020
smiles,measurement,setting,value
CC(=O)[C@H]1CC[C@H]2[C@@H]3CCC4=CC(=O)CC[C@]4(C)[C@H]3CC[C@]12C,RBA,[1],13
same,BSI,[2],16
same,NSB,[3],0.83
